Laboratory results published in ChEMBL document CHEMBL3044977, “Synthesis and fungicidal activity of enantiomerically pure (R)- and (S)-silicon-containing azole fungicides” (Bioorg Med Chem, 2004).

Assays:
[1] = tested on: Rhizoctonia solani; assay: Fungicidal activity against Rhizoctonia solani assessed as inhibition of mycelial growth after 24 to 48 hr by agar dilution method; format: functional, organism-based
In short: (§1)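 Agar dilution on potato dextrose agar. Test compounds were serially diluted in DMSO containing 10% Tween 20, and 0.1 mL of each dilution went into a petri dish with 10 mL of agar medium, which was then solidified. IC50 was taken as the concentration giving 50% inhibition.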

[2] = tested on: Rhizoctonia solani; assay: Antifungal activity against Rhizoctonia solani infected compound pre-treated rice seedlings through submerged application assessed as concentration required to prevent rice sheath blight disease development measured per 10 acres after 7 days under greenhouse condition; format: functional
[3] = tested on: Pyricularia oryzae; assay: Fungicidal activity against Magnaporthe oryzae assessed as inhibition of mycelial growth after 24 to 48 hr by agar dilution method; format: functional, organism-based; in short: as §1
[4] = tested on: Pyricularia oryzae; assay: Antifungal activity against Magnaporthe oryzae infected compound pre-treated rice seedlings through submerged application assessed as concentration required to prevent rice blast disease development measured per 10 acres after 7 days under greenhouse condition; format: functional

Row | SMILES | IC50 [1] [ppm] | Activity [2] [g] | IC50 [3] [ppm] | Activity [4] [g]
1 | C[Si](C)(C)C[C@@](O)(Cn1cncn1)c1ccc(F)cc1 | 0.54 | >100 | 33.5 | >100
2 | C[Si](C)(C)C[C@](O)(Cn1cncn1)c1ccc(F)cc1 | 0.016 | 25 | 0.95 | 100
3 | C[Si](C)(C)CC(O)(Cn1cncn1)c1ccc(F)cc1 (racemic) [SIMECONAZOLE] | 0.042 | 25 | 1.25 | 100
